Data reported in ChEMBL document CHEMBL2046351, “Discovery of cyclic sulfone hydroxyethylamines as potent and selective β-site APP-cleaving enzyme 1 (BACE1) inhibitors: structure-based design and in vivo reduction of amyloid β-peptides” (J Med Chem, 2012).

Experiments:
[1] = AUC (0 to infinity) in C57BL/6 mouse at 2 umol/kg, iv dosed in N-methyl pyrrolidone/blank plasma (10:90 v/v) by LC/MS/MS analysis; assay type: ADME, organism-based; parameters: dose 2 umol/kg, time infinity, route intravenous
In short: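 Male C57BL/6 mice got a single injection into the saphenous vein under light anaesthesia at 5 mL/kg. Blood was taken at 5 and 30 min and 1, 2, 4, 6 and 8 h (n = 3 per time). Blood was extracted by acetonitrile precipitation and quantified by LC-MS/MS against a weighted linear calibration. AUC came from noncompartmental analysis with 1/Y weighting.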

[2] = Volume of distribution at steady state in C57BL/6 mouse at 2 umol/kg, iv dosed in N-methyl pyrrolidone/blank plasma (10:90 v/v) by LC/MS/MS analysis; assay type: ADME, organism-based; details: read-out: Vdss
In short: (§1)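 Male C57BL/6 mice, saphenous vein injection under light anesthesia, 5 mL/kg. Blood at 5, 30 min and 1, 2, 4, 6, 8 h; brain at 5 min, 1, 4, 8 h; n = 3/time. LC-MS/MS after acetonitrile precipitation (brain water-homogenized). Noncompartmental analysis, 1/Y weighting, terminal slope from ≥3 points.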

[3] = Blood clearance in C57BL/6 mouse at 2 umol/kg, iv dosed in N-methyl pyrrolidone/blank plasma (10:90 v/v) by LC/MS/MS analysis; assay type: ADME, organism-based; in short: as §1
[4] = Ratio of drug uptake in brain to blood in C57BL/6 mouse at 60 umol/kg, po dosed in HS15/propylenglycol/citrate buffer, pH 4.75, 50 mM (10/5/85, v/v/v) measured 4 hrs post dosing by LC/MS/MS analysis; assay type: ADME, organism-based
In short: (§2)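 Male C57BL/6 mice received the dose by oral gavage at 10 mL/kg. Blood and brain were collected at 1 and/or 4 h postdose. Brain was homogenised in water, and both matrices were extracted by acetonitrile precipitation and quantified by LC-MS/MS. The ratio is mean brain (nmol/g) over mean blood (nmol/mL) concentration, n = 3.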

[5] = Drug uptake in APP51/16 transgenic mouse blood at 180 umol/kg, po measured 4 hrs post dosing by LC/MS/MS analysis; assay type: ADME, organism-based; details: read-out: Drug uptake
In short: (§3)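 APP51/16 transgenic mice given oral gavage (10 mL/kg); blood and forebrain taken at 4 h postdose. Blood extracted by acetonitrile precipitation; brain homogenized in water, then acetonitrile-precipitated. LC-MS/MS quantitation against weighted linear calibration of analyte/internal standard area ratio.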

[6] = Ratio of drug uptake in brain to blood in C57BL/6 mouse at 60 umol/kg, po dosed in HS15/propylenglycol/citrate buffer, pH 4.75, 50 mM (10/5/85, v/v/v) measured 1 hr post dosing by LC/MS/MS analysis; assay type: ADME, organism-based; in short: as §2
Mus musculus [7] = assay: Antialzheimer activity in APP51/16 transgenic mouse expressing human APP51/16Npa and mouse Thy1 assessed as reduction in amyloid beta (1 to 40) reduction at 180 umol/kg, po measured 4 hrs post dosing; assay type: functional; parameters: scale not given: the % may be the effect or the level left
In short: (§4)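 Hemizygous APP51/16 mice (human APP751 wild-type under murine Thy-1 cassette, C57BL/6 background) gavaged (10 mL/kg), decapitated at 4 h. Forebrain homogenized in TBS with protease inhibitors, 1% TX-100 extract, spun 100000 rpm 30 min 4 °C. Aβ40 by 6E10 electrochemiluminescence immunoassay against spiked nontransgenic extract standards; C99 by APP-C8 western blot, densitometry. Two-tailed Student's t test versus vehicle.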

[8] = Ratio of drug uptake in brain to blood in C57BL/6 mouse at 6 umol/kg, po dosed in HS15/propylenglycol/citrate buffer, pH 4.75, 50 mM (10/5/85, v/v/v) measured 4 hrs post dosing by LC/MS/MS analysis; assay type: ADME, organism-based; in short: as §2
[9] = Half life in C57BL/6 mouse at 2 umol/kg, iv dosed in N-methyl pyrrolidone/blank plasma (10:90 v/v) by LC/MS/MS analysis; assay type: ADME, organism-based; in short: as §1
Brain [10] = assay: Drug uptake in APP51/16 transgenic mouse brain at 180 umol/kg, po measured 4 hrs post dosing by LC/MS/MS analysis; assay type: ADME, organism-based; details: in vivo; in short: as §3
Mus musculus [11] = assay: Antialzheimer activity in APP51/16 transgenic mouse expressing human APP51/16Npa and mouse Thy1 assessed as reduction in brain C99 level reduction at 180 umol/kg, po measured 4 hrs post dosing; assay type: functional; parameters: scale not given: the % may be the effect or the level left; in short: as §4
MDR1 (human) = assay: Apparent permeability across MDCK cells expressing human MDR1 at 5 uM after 2 hrs by LC-MS analysis; assay type: ADME, cell-based, Canis lupus familiaris; details: dog
In short: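 MDCK cells retrovirally transduced with human MDR1, seeded on transwells ≥3 days; bidirectional transport at 5 μM, 2 h, 37 °C, LC/MS quantitation. Papp = (dQ/dt)/(A·C0), A 0.11 cm2; ER = Papp B>A / Papp A>B. Means of at least three experiments.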

[12] = Ratio of drug uptake in brain to blood in C57BL/6 mouse at 2 umol/kg, iv dosed in N-methyl pyrrolidone/blank plasma (10:90 v/v) measured 4 hrs post dosing by LC/MS/MS analysis; assay type: ADME, organism-based; in short: as §1
[13] = Drug uptake in C57BL/6 mouse blood at 60 umol/kg, po dosed in carboxymethyl cellulose 0.5% w/v in water/Tween 80 (99.5/0.5, v/v) measured 1 hr post dosing by LC/MS/MS analysis; assay type: ADME, organism-based; details: read-out: Drug uptake
In short: (§5)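 Male C57BL/6 mice dosed by oral gavage, 10 mL/kg. Blood sampled 0.25, 0.5, 1, 2, 4, 6 h; brain at 1 and/or 4 h; n = 3 per time. Blood acetonitrile-precipitated, brain water-homogenized then precipitated; LC-MS/MS with weighted linear calibration.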

[14] = Ratio of drug uptake in brain to blood in C57BL/6 mouse at 60 umol/kg, po dosed in carboxymethyl cellulose 0.5% w/v in water/Tween 80 (99.5/0.5, v/v) measured 1 hr post dosing by LC/MS/MS analysis; assay type: ADME, organism-based; in short: as §5
Brain [15] = assay: Drug uptake in C57BL/6 mouse brain at 6 umol/kg, po dosed in carboxymethyl cellulose 0.5% w/v in water/Tween 80 (99.5/0.5, v/v) measured 4 hrs post dosing by LC/MS/MS analysis; assay type: ADME, organism-based; details: in vivo; in short: as §5
Cathepsin D = Cathepsin D (Homo sapiens, UniProt P07339); assay: Inhibition of human recombinant CatD using Mca-GKPILFFRLK(DNP)-dR-NH2 as substrate after 1 hr by fluorescence analysis
[16] = Drug uptake in C57BL/6 mouse blood at 6 umol/kg, po dosed in carboxymethyl cellulose 0.5% w/v in water/Tween 80 (99.5/0.5, v/v) measured 1 hr post dosing by LC/MS/MS analysis; assay type: ADME, organism-based; details: read-out: Drug uptake; in short: as §5
[17] = AUC (0 to infinity) in C57BL/6 mouse at 60 umol/kg, po dosed in carboxymethyl cellulose 0.5% w/v in water/Tween 80 (99.5/0.5, v/v) by LC/MS/MS analysis; assay type: ADME, organism-based; parameters: dose 60 umol/kg, route oral, time infinity; details: in vivo
In short: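 Male C57BL/6 mice were dosed by oral gavage at 10 mL/kg. Blood was sampled at 0.25, 0.5, 1, 2, 4 and 6 h postdose, extracted by acetonitrile precipitation and quantified by LC-MS/MS (typical LLOQ 0.4 ng/mL). AUCinf was obtained by noncompartmental analysis of concentration–time profiles, weighting 1/Y, with at least three terminal log-linear points.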

Chain of Cathepsin D (P07339 65-162 limits assumed): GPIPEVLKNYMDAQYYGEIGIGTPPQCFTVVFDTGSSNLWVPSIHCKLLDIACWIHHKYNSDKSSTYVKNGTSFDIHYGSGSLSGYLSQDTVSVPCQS
Chain of Cathepsin D (P07339 169-412 limits assumed): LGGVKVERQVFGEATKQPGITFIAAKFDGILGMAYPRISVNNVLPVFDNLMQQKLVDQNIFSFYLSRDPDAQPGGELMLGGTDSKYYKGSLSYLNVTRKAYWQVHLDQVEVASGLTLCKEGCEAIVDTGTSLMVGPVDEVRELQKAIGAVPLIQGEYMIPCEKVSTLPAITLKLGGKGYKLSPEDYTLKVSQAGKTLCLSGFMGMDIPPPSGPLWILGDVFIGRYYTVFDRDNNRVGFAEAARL

## CC(C)(C)c1cccc(CN[C@H]2CS(=O)(=O)C[C@@H](Cc3cc(F)c(N)c(OC(C(F)(F)F)C(F)(F)F)c3)[C@@H]2O)c1
[1]
  AUC(0-inf): 0.407 µM·h
[2]
  Vd: 16.3 L/kg
[3]
  clearance: 82 mL/min/kg
[4]
  Kp at 4 h: 0.8
[5]
  concentration at 4 h: 3.7 µM
[6]
  Kp at 1 h: 0.5
Mus musculus [7]
  Activity: 6%
[8]
  Kp at 4 h: 0.3
[9]
  half-life: 174 min
Brain [10]
  Drug uptake: 1.5 nmol/g
Mus musculus [11]
  Activity: 22%
MDR1 (human)
  Papp at 2 h, 5 µM: 3 ×10⁻⁶ cm/s

## CC(C)(C)c1cccc(CN[C@H]2CS(=O)(=O)C[C@@H](Cc3cc(F)c(N)c(OCC(F)(F)F)c3)[C@@H]2O)c1
[12]
  Kp at 4 h: 1
[13]
  concentration at 1 h: 4.1 µM
[1]
  AUC(0-inf): 0.3 µM·h
[2]
  Vd: 7.2 L/kg
[3]
  clearance: 111 mL/min/kg
[14]
  Kp at 1 h: 0.3
[5]
  concentration at 4 h: 10.2 µM
Brain [15]
  Drug uptake: 0.11 nmol/g
Mus musculus [7]
  Activity: 31%
[9]
  half-life: 84 min
Cathepsin D
  IC50: 690 nM
Brain [10]
  Drug uptake: 1.8 nmol/g
Mus musculus [11]
  Activity: 34%
[16]
  concentration at 1 h: 30 nM
[17]
  AUC(0-inf): 14.8 µM·h
MDR1 (human)
  Papp at 2 h, 5 µM: 25 ×10⁻⁶ cm/s
